In ChEMBL document CHEMBL2016531, “Identification of NAE Inhibitors Exhibiting Potent Activity in Leukemia Cells: Exploring the Structural Determinants of NAE Specificity” (ACS Med Chem Lett, 2011):
Calls of active or inactive are those of the source. The calls are words filed in the database; no cut-off is given here.

Tests used:
[1] = target: T1, NEDD8-activating enzyme E1 catalytic subunit (Homo sapiens) (UniProt Q8TBC4); assay: Inhibition of UBA3-mediated NEDD8 activation at […] after 1.5 hrs by Western blot analysis
T1 sequence (whole entry): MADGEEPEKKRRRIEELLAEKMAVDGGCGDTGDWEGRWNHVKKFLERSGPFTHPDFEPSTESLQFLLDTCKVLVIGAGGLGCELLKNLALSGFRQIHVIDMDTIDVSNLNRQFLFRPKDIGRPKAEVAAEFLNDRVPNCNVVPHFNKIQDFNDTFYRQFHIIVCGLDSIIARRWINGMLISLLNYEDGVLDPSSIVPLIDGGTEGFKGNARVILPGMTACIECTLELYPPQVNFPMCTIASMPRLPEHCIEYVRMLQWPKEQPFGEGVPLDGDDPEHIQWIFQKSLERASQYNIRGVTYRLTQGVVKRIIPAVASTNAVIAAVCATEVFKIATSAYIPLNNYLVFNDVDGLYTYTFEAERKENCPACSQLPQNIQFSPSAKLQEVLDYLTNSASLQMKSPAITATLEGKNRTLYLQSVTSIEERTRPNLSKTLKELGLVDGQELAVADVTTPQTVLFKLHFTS

[2] = test system: K562; assay: Antiproliferative activity against human K562 cells after 72 hrs by CellTiter-Glo assay; format: functional, cell-based; settings: K562, 72 h
Summary of the method: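 K562 leukemia cells exposed to increasing concentrations for 72 h; growth and viability read by CellTiter-Glo luminescence.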

[3] = target: Insulin-like growth factor 1 receptor (Homo sapiens) (UniProt P08069); assay: Inhibition of IGF1R assessed as remaining activity at 0.1 uM by radiolabeled kinase assay relative to control
[4] = organism: Homo sapiens; assay: Inhibition of human recombinant UAE assessed as inhibition of UbcH6-Ub complex formation at 0.001 to 10 uM after 1.5 hrs by Western blot analysis
Summary of the method: (§1)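 Cell-free gel assay. Purified human recombinant E1 incubated with its matching Ub/Ubl and E2 in 50 mM HEPES pH 7.4, 5 mM MgCl2, 1–20 μM ATP. Inhibitor at 0, 0.001, 0.01, 0.1, 1 or 10 μM, 1.5 h at room temperature. Products resolved by SDS-PAGE, immunoblotted and detected by ECL; densitometry used for semiquantitation.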

[5] = target: T2, NEDD8-activating enzyme E1 regulatory subunit (Homo sapiens) (UniProt Q13564); assay: Inhibition of APPBP1-mediated NEDD8 activation at […] after 1.5 hrs by Western blot analysis
T2 sequence (whole entry): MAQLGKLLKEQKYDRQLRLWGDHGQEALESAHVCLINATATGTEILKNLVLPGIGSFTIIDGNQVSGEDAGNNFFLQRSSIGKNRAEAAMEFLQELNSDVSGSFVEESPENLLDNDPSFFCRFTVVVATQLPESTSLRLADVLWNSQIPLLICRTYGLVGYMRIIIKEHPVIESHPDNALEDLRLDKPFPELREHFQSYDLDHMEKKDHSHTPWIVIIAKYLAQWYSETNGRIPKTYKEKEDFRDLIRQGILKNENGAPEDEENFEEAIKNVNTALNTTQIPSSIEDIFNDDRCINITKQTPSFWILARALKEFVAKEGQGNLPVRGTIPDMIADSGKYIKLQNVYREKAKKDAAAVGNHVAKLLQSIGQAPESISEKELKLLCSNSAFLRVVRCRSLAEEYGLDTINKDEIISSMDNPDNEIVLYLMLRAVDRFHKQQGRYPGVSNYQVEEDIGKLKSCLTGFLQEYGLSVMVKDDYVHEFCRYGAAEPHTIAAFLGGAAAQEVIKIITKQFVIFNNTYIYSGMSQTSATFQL

[6] = target: Tyrosine-protein kinase ABL1 (Homo sapiens) (UniProt P00519); assay: Inhibition of ABL assessed as remaining activity at 0.1 uM by radiolabeled kinase assay relative to control
Sequence of Tyrosine-protein kinase ABL1 (Homo sapiens) (P00519 whole entry): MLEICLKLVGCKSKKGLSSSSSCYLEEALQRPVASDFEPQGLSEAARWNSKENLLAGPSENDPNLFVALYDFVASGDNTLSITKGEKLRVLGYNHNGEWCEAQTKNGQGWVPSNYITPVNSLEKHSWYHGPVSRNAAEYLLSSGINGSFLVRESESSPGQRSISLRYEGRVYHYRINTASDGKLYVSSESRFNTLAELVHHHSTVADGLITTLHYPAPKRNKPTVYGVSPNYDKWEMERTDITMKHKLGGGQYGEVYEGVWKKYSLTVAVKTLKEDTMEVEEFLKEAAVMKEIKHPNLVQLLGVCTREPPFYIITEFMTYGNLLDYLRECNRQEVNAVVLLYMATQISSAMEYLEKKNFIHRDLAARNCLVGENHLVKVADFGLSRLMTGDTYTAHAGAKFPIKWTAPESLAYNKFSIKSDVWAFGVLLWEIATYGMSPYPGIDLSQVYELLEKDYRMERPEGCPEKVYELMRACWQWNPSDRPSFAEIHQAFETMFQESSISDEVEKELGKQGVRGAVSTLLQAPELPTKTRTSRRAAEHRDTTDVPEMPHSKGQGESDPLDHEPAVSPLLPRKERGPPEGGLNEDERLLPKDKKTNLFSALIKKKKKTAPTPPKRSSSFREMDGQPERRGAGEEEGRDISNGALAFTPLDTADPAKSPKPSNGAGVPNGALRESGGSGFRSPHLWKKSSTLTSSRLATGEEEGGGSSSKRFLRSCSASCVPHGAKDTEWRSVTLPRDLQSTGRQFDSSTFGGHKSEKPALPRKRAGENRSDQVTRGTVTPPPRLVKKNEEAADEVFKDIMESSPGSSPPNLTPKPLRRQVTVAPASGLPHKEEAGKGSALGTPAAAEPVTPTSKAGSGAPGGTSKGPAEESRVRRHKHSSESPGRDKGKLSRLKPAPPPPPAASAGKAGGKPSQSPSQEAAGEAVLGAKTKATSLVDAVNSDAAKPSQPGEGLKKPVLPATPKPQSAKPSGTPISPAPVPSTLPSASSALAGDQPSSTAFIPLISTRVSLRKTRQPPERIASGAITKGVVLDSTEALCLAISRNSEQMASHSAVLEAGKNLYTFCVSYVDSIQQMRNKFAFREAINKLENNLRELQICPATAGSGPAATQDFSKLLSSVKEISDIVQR

[7] = organism: Homo sapiens; assay: Inhibition of human recombinant NAE assessed as inhibition of NEDD8-UbcH12 complex formation at 0.001 to 10 uM after 1.5 hrs by Western blot analysis; summary of the method: as §1
[8] = target: SUMO-activating enzyme (Homo sapiens) (UniProt Q9UBE0+Q9UBT2); assay: Inhibition of human recombinant SAE1/2 assessed as inhibition of SUMO1-UbcH9 complex formation at 0.001 to 10 uM after 1.5 hrs by Western blot analysis; format: protein-complex assay; summary of the method: as §1
[9] = target: Cyclin-dependent kinase 1/cyclin B1 (Homo sapiens) (UniProt P06493+P14635); assay: Inhibition of CDK1/cyclin B assessed as remaining activity at 0.1 uM by radiolabeled kinase assay relative to control; format: protein-complex assay
Sequence of Cyclin-dependent kinase 1/cyclin B1 (Homo sapiens) (P06493 whole entry, looked up): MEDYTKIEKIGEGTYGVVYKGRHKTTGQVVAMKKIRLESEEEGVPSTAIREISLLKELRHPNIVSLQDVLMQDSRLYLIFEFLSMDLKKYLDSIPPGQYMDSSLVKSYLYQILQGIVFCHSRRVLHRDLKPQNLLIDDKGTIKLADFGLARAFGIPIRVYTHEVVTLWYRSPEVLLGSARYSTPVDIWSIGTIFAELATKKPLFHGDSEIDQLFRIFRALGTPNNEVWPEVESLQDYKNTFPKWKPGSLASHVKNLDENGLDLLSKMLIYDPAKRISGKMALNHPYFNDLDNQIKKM
Sequence of Cyclin-dependent kinase 1/cyclin B1 (Homo sapiens) (P14635 whole entry, looked up): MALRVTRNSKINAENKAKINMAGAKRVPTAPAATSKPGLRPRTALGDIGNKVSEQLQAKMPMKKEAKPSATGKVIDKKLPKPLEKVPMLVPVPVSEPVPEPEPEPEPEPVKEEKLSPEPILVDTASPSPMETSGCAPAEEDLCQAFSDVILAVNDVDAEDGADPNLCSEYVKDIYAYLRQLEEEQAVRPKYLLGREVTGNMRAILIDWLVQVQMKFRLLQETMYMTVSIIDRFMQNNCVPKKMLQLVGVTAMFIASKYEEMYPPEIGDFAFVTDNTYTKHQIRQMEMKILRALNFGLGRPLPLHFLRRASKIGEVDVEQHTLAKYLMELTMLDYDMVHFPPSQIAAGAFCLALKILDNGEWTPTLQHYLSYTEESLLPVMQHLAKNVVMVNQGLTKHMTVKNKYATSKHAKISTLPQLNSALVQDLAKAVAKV

[10] = target: High affinity nerve growth factor receptor (Homo sapiens) (UniProt P04629); assay: Inhibition of TRKA assessed as remaining activity at 0.1 uM by radiolabeled kinase assay relative to control
Sequence of High affinity nerve growth factor receptor (Homo sapiens) (P04629 33-796 limits assumed): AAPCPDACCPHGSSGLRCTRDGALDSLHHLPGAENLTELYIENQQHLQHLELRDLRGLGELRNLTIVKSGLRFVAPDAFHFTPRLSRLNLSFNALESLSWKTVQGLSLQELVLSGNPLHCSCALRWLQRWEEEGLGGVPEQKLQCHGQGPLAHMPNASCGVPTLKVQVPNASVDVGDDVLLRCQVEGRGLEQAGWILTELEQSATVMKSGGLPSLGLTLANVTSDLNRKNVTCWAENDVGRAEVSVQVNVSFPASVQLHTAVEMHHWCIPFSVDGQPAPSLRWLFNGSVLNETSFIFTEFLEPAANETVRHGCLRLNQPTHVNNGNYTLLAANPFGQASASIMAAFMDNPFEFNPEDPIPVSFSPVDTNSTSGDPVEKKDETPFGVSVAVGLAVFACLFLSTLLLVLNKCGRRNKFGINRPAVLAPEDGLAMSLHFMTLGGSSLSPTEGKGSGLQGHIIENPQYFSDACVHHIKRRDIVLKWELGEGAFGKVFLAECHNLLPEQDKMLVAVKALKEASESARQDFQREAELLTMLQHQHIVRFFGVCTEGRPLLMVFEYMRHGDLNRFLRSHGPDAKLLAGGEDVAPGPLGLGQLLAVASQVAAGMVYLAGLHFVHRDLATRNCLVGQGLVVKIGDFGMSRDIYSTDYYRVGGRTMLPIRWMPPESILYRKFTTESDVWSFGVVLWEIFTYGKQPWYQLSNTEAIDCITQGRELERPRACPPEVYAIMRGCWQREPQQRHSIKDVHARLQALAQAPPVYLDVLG

[11] = target: Calcium/calmodulin-dependent protein kinase type II subunit beta (Homo sapiens) (UniProt Q13554); assay: Inhibition of CAMK2b assessed as remaining activity at 0.1 uM by radiolabeled kinase assay relative to control
Sequence of Calcium/calmodulin-dependent protein kinase type II subunit beta (Homo sapiens) (Q13554 whole entry): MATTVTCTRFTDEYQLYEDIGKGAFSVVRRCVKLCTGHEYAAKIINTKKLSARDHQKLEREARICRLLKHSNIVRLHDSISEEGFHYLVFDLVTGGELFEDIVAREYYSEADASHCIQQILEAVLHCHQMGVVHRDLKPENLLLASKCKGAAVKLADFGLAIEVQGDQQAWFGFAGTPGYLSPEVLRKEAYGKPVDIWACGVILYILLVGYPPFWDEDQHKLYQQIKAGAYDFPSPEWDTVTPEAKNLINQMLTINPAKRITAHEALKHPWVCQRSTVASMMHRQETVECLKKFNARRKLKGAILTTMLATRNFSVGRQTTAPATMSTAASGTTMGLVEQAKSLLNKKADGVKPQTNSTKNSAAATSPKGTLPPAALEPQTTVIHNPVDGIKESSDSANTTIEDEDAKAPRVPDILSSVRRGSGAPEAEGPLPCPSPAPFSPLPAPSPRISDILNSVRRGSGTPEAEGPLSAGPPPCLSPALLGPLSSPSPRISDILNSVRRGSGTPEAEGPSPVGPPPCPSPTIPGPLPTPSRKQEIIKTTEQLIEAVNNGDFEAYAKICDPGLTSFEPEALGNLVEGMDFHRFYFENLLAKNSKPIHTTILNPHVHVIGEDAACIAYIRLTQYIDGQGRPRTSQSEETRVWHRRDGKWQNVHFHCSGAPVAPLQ

[12] = target: Death-associated protein kinase 1 (Homo sapiens) (UniProt P53355); assay: Inhibition of DAPK1 assessed as remaining activity at 0.1 uM by radiolabeled kinase assay relative to control
[13] = target: Tyrosine-protein kinase JAK1 (Homo sapiens) (UniProt P23458); assay: Inhibition of JAK1 assessed as remaining activity at 0.1 uM by radiolabeled kinase assay relative to control
[14] = test system: K562; assay: Inhibition of NAE in human K562 cells assessed as inhibition of NEDD8-cullin complex formation at 1 to 1000 nM after 24 hrs by immunoblotting; format: cell-based
Summary of the method: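 K562 cells treated with increasing concentrations for 24 h, then harvested. Total cellular protein isolated and NEDD8–cullin conjugates detected by immunoblotting.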

[15] = target: Dual specificity mitogen-activated protein kinase kinase 1 (Homo sapiens) (UniProt Q02750); assay: Inhibition of MEK1 assessed as remaining activity at 0.1 uM by radiolabeled kinase assay relative to control
Sequence of Dual specificity mitogen-activated protein kinase kinase 1 (Homo sapiens) (Q02750 whole entry): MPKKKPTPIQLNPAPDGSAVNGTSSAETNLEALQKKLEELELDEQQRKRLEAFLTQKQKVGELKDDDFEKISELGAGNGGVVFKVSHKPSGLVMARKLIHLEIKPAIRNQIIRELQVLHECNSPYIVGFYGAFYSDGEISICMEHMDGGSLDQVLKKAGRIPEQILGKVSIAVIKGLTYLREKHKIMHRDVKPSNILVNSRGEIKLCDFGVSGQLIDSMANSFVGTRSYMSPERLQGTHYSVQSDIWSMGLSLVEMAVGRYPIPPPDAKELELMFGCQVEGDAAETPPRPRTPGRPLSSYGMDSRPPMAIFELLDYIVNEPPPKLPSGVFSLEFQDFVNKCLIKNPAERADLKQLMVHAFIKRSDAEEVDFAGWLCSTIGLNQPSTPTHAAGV

[16] = target: Ubiquitin-like modifier-activating enzyme 5 (Homo sapiens) (UniProt Q9GZZ9); assay: Inhibition of human recombinant UBA5 assessed as inhibition of […]-UFM1 complex formation at 10 uM after 1.5 hrs by Western blot analysis; summary of the method: as §1
Sequence of Ubiquitin-like modifier-activating enzyme 5 (Homo sapiens) (Q9GZZ9 whole entry): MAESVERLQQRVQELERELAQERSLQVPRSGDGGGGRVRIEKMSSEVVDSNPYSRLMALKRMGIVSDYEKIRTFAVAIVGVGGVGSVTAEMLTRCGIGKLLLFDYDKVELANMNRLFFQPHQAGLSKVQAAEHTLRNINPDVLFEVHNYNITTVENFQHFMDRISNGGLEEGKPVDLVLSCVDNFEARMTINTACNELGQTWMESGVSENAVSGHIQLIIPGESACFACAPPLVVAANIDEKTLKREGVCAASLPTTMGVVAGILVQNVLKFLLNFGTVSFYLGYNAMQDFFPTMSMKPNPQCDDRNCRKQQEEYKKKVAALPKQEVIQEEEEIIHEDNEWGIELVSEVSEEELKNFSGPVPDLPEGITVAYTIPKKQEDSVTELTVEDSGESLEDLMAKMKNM

[17] = organism: Homo sapiens; assay: Inhibition of human recombinant NAE assessed as inhibition of NEDD8-UbcH12 complex formation at 1 nM after 1.5 hrs by Western blot analysis; summary of the method: as §1
[18] = Inhibition of human recombinant NAE assessed as inhibition of NEDD8-UbcH12 complex formation after 1.5 hrs by Western blot analysis; summary of the method: as §1

inhibition [1]: Active | EC50 [2]: 160 nM | Activity [3]: 100% | inhibition [4]: Active | inhibition [5]: Active | Activity [6]: 102% | inhibition [7]: Active | inhibition [8]: Active | Activity [9]: 114% | Activity [10]: 109% | Activity [11]: 101% | Activity [13]: 99.3% | Activity [15]: 123% | inhibition [16]: inactive | inhibition [17]: > 70% | IC50 [18]: < 10 nM
Structure (SMILES): CCCCCCNc1ncnc2c1ncn2[C@@H]1O[C@H](COS(N)(=O)=O)[C@@H](O)[C@H]1O
Activity [12]: 88.5% | inhibition [14]: Active
